How the values were obtained:
Settings in all cases: stereoisomer not certain
UniProt E9PZ66 = target: T1, UniProt E9PZ66
T1 sequence (whole entry): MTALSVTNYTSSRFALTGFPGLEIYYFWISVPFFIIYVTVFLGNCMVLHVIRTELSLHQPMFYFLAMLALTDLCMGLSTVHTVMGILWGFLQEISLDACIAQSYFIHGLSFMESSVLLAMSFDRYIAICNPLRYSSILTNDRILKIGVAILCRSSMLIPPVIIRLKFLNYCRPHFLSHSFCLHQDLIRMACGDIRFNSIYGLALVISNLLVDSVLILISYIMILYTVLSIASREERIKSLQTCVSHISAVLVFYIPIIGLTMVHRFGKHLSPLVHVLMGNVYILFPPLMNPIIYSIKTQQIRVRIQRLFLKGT
Outline: (§1)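 Assay methods differ from source to source, frequently being transient luciferase assays in mammalian cell lines. For each receptor–molecule pair, the label responsive (active) applies when the original authors judged the measured signal statistically different from baseline, and non-responsive (inactive) applies otherwise.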

UniProt E9Q4X7 = target: T2, UniProt E9Q4X7
T2 sequence (whole entry): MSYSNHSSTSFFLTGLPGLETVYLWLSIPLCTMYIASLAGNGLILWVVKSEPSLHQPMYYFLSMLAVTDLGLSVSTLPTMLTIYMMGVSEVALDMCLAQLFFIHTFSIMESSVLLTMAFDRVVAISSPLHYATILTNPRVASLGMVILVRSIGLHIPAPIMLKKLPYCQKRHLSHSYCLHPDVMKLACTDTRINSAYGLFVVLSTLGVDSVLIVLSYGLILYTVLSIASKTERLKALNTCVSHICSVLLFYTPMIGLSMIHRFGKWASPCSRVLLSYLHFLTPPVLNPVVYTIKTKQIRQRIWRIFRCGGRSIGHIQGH
Outline: as §1

UniProt E9Q546 = target: T3, UniProt E9Q546
T3 sequence (whole entry): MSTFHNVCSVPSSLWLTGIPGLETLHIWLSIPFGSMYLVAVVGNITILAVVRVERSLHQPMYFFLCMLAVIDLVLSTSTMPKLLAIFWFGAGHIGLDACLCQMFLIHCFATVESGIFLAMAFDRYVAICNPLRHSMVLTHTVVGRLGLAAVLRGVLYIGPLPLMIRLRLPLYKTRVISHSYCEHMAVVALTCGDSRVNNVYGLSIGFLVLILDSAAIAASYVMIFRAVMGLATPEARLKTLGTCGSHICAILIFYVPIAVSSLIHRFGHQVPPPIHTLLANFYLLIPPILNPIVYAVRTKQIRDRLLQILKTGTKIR
Outline: as §1

UniProt E9Q6Z7 = target: T4, UniProt E9Q6Z7
T4 sequence (whole entry): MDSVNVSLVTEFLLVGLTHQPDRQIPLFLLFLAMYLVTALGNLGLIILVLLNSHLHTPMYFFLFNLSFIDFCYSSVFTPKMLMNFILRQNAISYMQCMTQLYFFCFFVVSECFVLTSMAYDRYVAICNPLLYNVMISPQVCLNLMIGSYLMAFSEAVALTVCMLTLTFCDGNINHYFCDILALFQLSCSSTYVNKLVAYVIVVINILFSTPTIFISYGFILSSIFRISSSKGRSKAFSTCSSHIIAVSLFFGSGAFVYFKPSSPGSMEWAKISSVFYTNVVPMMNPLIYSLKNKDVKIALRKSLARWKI
Outline: as §1

UniProt E9PXN3 = target: T5, UniProt E9PXN3
T5 sequence (whole entry): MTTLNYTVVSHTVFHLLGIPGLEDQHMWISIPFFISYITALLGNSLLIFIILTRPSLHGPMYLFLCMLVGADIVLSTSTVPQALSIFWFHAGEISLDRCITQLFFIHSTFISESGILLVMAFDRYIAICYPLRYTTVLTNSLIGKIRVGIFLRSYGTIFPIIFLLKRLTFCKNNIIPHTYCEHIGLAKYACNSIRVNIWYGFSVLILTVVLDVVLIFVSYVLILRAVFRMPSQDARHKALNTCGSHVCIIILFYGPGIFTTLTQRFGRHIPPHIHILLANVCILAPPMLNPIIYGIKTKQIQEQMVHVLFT
Outline: as §1

UniProt K7N609 = target: T6, UniProt K7N609
T6 sequence (whole entry): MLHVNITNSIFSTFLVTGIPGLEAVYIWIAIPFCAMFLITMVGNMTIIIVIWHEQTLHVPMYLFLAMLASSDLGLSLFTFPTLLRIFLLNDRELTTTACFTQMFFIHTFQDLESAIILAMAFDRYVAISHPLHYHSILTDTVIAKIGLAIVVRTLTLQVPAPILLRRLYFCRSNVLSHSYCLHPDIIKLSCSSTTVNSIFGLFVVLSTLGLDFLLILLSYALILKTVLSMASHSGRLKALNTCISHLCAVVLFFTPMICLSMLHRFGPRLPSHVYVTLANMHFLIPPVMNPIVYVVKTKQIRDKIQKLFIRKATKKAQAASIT
Outline: as §1

Measured: odorant receptor agonist call

CC1(C)CC(=O)CC(=O)C1
inactive: UniProt E9PZ66 | UniProt E9Q4X7 | UniProt E9Q546 | UniProt E9Q6Z7

CCCCC(=O)O
active: UniProt E9PZ66
inactive: all other assays above

CCSSCC
inactive: UniProt E9PZ66 | UniProt E9Q4X7 | UniProt E9Q546 | UniProt E9Q6Z7

CC(=O)OC1(C)CCC23CC1C(C)(C)C2CCC3C (configuration not stated)
inactive: UniProt E9PZ66 | UniProt E9Q4X7 | UniProt E9Q546 | UniProt E9Q6Z7

CC(C)CS
inactive: UniProt E9PZ66 | UniProt E9Q4X7 | UniProt E9Q546 | UniProt E9Q6Z7

CC(C)CCN
inactive: UniProt E9PZ66 | UniProt E9Q4X7 | UniProt E9Q546 | UniProt E9Q6Z7

OCC=Cc1ccccc1
inactive: UniProt E9PZ66 | UniProt E9Q4X7 | UniProt E9Q546 | UniProt E9Q6Z7

CCOC(=O)CC(C)C
inactive: UniProt E9PZ66 | UniProt E9Q4X7 | UniProt E9Q546 | UniProt E9Q6Z7

CCCCCCO
inactive: all assays above

CC(=O)OCCc1ccccc1
inactive: UniProt E9PZ66 | UniProt E9Q4X7 | UniProt E9Q546 | UniProt E9Q6Z7

O=C([O-])CCCCCCC(=O)[O-].[H+].[H+]
inactive: UniProt E9PZ66 | UniProt E9Q4X7 | UniProt E9Q546 | UniProt E9Q6Z7

CCCCCCCCCCCC(=O)O
active: UniProt E9PXN3

CCCCCOC(=O)CC
inactive: UniProt E9PZ66 | UniProt E9Q4X7 | UniProt E9Q546 | UniProt E9Q6Z7

COC(OC)c1ccccc1
inactive: UniProt E9PZ66 | UniProt E9Q4X7 | UniProt E9Q546 | UniProt E9Q6Z7

CC=Cc1ccc(OC)cc1
inactive: UniProt E9PZ66 | UniProt E9Q4X7 | UniProt E9Q546 | UniProt E9Q6Z7

CCCCOC(=O)CCC
inactive: UniProt E9PXN3

CCCCCCCCC=CC=O
inactive: UniProt E9PZ66 | UniProt E9Q4X7 | UniProt E9Q546 | UniProt E9Q6Z7

CCCCCCCCCCCO
not listed: UniProt K7N609
inactive: all other assays above

CCCCCCCO
inactive: all assays above

From the M2OR odorant receptor database
